Compounds with a hit are over-represented: about 8.2% of the library has one in this group of screens.
RORa activator – RORA (human) activation; P35398; CHO-K1 Gal4-RORA LBD luciferase reporter, luminescence; percent increase over mock-subtracted basal signal; activation, % at 10 µM; 1.5% of 65,000 active; AID 560;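 active = activation above the mean of all tested compounds plus 3 SD, cut at about 49% in these data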;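 note: 0% = DMSO-treated RORA cells and 100% = added signal equal to DMSO minus mock-transfected cells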
D1 mod – D1 dopamine receptor (human) allosteric modulation; B-score at 10 µM; HEK293 D1, CRE-luciferase, dopamine EC30 potentiation; actives deviate in either direction; P21728; 5.9% of 58,000 active; AID 641;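 active = luminescence count or its row- and column-corrected plate score outside the 99.7% band of the plate's sample wells, on either side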
HePTP inhibitor – inhibitors of human HePTP phosphatase; P35236; recombinant HePTP phosphatase activity, OD absorbance; inhibition, % at 20 µM; 0.64% of 110,000 active; in the data active = inhibition above about 50%;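 note: plate controls were vehicle for no effect and reference inhibitor for full effect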
Target sequence (P35236 whole entry, looked up): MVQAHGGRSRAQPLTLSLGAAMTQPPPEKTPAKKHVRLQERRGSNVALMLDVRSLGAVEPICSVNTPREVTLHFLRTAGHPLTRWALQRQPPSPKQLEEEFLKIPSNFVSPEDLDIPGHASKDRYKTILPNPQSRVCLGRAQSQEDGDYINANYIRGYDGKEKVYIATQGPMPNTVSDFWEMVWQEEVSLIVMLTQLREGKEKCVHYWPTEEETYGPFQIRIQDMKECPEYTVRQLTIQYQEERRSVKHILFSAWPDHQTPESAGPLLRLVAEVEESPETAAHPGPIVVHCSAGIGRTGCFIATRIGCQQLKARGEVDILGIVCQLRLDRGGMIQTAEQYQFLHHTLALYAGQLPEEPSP
M1 agonist – M1 muscarinic receptor agonism; CHO-M1 cells, Fluo-4 calcium fluorescence, agonist mode; hits give high values; B-score at 10 µM; 3% of 64,000 active;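 active = fluorescence rise, raw or as B-score row- and column-corrected plate score, outside the 99.7% band of its plate's samples, either direction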
SF1 activator – SF-1 (human) activation. AID 522. activation, % at 10 µM. 1.9% of 65,000 active. CHO-K1 Gal4-SF-1 LBD luciferase reporter; % increase over DMSO SF-1-specific signal. Q13285;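 active = activation above the mean activation of all tested compounds plus 3 SD, cut at about 50% in these data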
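Material: CHO-K1 cells with Gal4–hSF-1 LBD chimera plus Gal4-driven luciferase / Input: 4,000 CHO-K1 cells per well / Incubation: compound exposure 20 h at 37 °C / Signal: luminescence read 15 min after SteadyLite luciferase reagent, after room-temperature equilibration / Read-out: percent activation versus DMSO / Benchmarks: DMSO negative control and −SF1 background wells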
M1 antag – blocks the rat M1 muscarinic receptor response to acetylcholine. P08482. CHO-M1 cells, Fluo-4 calcium, ACh EC80 antagonist mode; hits give low values. B-score at 10 µM. 3.4% of 64,000 active. AID 628;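 active = calcium fluorescence response, raw or row-and-column corrected B-score, differing from the plate sample mean either way at a set confidence level, mostly lower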
M1 antag conf – confirmation of rat M1 muscarinic receptor antagonists | calcium response (max-min fluorescence) at 10 µM | CHO-M1 cells, Fluo-4 calcium, ACh EC80 antagonism; hits give low values | shares compounds with M1 antag | AID 677 | 43% of 1,700 active;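 active = calcium response below the same-plate mean of wells given acetylcholine alone at its 80%-effect dose, minus 3 SD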;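 note: raw fluorescence intensity difference in arbitrary instrument units and not normalized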
mGluR4 antag – selectivity test for M1 antagonists: human mGluR4 receptor; CHO-mGluR4 calcium flux, Fluo-4 fluorescence, glutamate EC80; hits give low values; shares compounds with M1 antag; fluorescence response (max-min) at 10 µM; 0.9% of 1,700 active;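 active = fluorescence response below the plate's average for near-maximal glutamate wells, less 3 SD of those wells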;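 note: raw unnormalized fluorescence span taken in the window right after glutamate addition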
An asterisk follows results filed as active; x = no result given.

SMILES | RORa activator | D1 mod | HePTP inhibitor | M1 agonist | SF1 activator | M1 antag | M1 antag conf | mGluR4 antag
COC(=O)c1c(NC(=S)Nc2ccccc2)sc(Cc2ccccc2)c1C | x | x | -5.3 | x | x | x | x | x
CC(C)c1ccc(O)c(N)c1 | -5.9 | x | 4.2 | 0.526 | -9.5 | -2.63* | 697 | 208
CC(C)(C)n1nc2c(c1NC(=O)c1ccc(S(=O)(=O)N3CCCC3)cc1)CSC2 | -5.7 | -1.02 | -5.6 | -1.35 | 9.4 | -0.482 | x | x
CN(c1ccccc1C(=O)O)S(=O)(=O)c1ccc2c3c(cccc13)C(=O)N2 | -17.6 | 0.637 | 39.9 | 0.0108 | -8.7 | 1.52 | x | x
CC(=C/c1ccccc1)/C=N/NC(=O)CSc1n[nH]c(=O)[nH]c1=O | x | x | 4.1 | x | x | x | x | x
COc1ccc(C2CC(c3ccc(Br)cc3)=NN2C(=O)CCC(=O)O)cc1 (stereo not drawn) | x | x | 5.1 | x | x | x | x | x
O=S(=O)(Nc1ccc2c(c1)OCCO2)c1cccc2nsnc12 | -15.2 | -1.48 | x | 1.05 | -7.3 | -2.7* | 362* | 225
COC(=O)CSc1ncccc1-c1nc2ccccc2[nH]1 | 12.1 | -3.59 | -5.7 | -0.523 | -7.2 | -2.35* | 682 | 231
COc1cccc(NC(=O)c2oc3ccccc3c2NC(=O)C(C)(C)C)c1 | -14.1 | -1.48 | 0.9 | -0.334 | -9.7 | -3.82* | 700 | 243
N/C(=N\N=C\c1cccc(O)c1)c1nonc1N | x | x | 10.6 | x | x | x | x | x
Cc1cc(C(=O)CSc2nnnn2C)c(C)n1CCc1ccc(F)cc1 | 3.9 | x | 7.0 | -0.918 | -12.1 | -2.13* | 644 | 231
Cc1ccc(C(C)C)c(OC(=O)c2ccccc2Br)c1 | x | x | 0.9 | x | x | x | x | x
COc1ccc(-c2noc(CCC(=O)Nc3ccc(C)c(C)c3)n2)cc1 | -5.0 | -0.299 | 3.5 | -0.00182 | 0.3 | -3.15* | 647 | 166
Cc1ccc(C)c(N2CCN(S(=O)(=O)c3ccc4c(c3)OCCO4)CC2)c1 | 2.1 | -0.358 | -7.1 | -0.127 | 0.8 | -1* | 641 | 235
O=C(CN1C2=NCCN2c2ccccc21)c1cccc([N+](=O)[O-])c1 | x | x | -14.9 | x | x | x | x | x
CN1CCN(c2ccc(Cl)cc2NS(=O)(=O)c2ccccc2Cl)CC1 | 15.4 | -1.33 | 5.2 | -1.15 | 25.8 | -3.65* | 345* | 261
Cc1cc(C)nc(N(C#N)Cc2ccccc2Cl)n1 | -1.8 | 0.785 | 6.1 | -0.00407 | -3.2 | -0.000558 | x | x
CCOC(=O)C1CCCN(C(=O)c2cn(C)c(=O)c3cc(OC)c(OC)cc23)C1 (stereo not drawn) | -6.3 | 1.77 | -2.0 | -1.28 | 4.5 | 0.787 | x | x
CCC1CCc2c(sc(NC(=O)c3c(-c4ccccc4)noc3C)c2C(N)=O)C1 (stereo not drawn) | x | x | -1.1 | x | x | x | x | x
CCN(CC)CCOC(=O)c1cccc(Br)c1 | 0.4 | -0.108 | -15.1 | 0.174 | -5.3 | -4.37* | 472* | 267
CC(=O)OCc1cc2cccc(C)c2[nH]c1=O | -13.6 | -0.188 | -4.4 | -0.793 | 10.4 | 0.42 | x | x
COc1ccccc1C1C(C#N)=C(N)Oc2cc(C)n(CCCn3ccnc3)c(=O)c21 (stereo not drawn) | -5.2 | -0.108 | -0.9 | -0.61 | -27.5 | -2.58* | 379* | 201
COC(=O)c1cc(Br)ccc1-c1ccc(/C=N/n2nnnc2N)o1 | -17.7 | 1.51 | 1.5 | 1.85 | -16.2 | -5.02* | 450 | 206
CC1CC(C)CN(CC(C)(C)NS(=O)(=O)c2ccccc2)C1 (stereo not drawn) | -16.5 | x | 5.3 | 1.5 | 17.0 | -2.57* | 548 | 246
CN1C(=O)C2ON(c3ccccc3)C(c3cccs3)C2C1=O (stereo not drawn) | -15.3 | -1.39 | x | -0.0205 | 24.3 | -2.67* | 575 | 224
Cc1cc(NC(=O)CSc2nc3c(c(=O)n(C)c(=O)n3C)n2C(C)C)no1 | -14.0 | x | -14.8 | 0.83 | -24.7 | 0.602 | x | x

Source: PubChem
